This is a sample that favours compounds with a hit; in the whole collection about 6.6% have one here.
PostGolgi yeast = growth inhibition of a yeast mutant, post-Golgi transport screen | post-Golgi transport phenotypic cell assay | inhibition, % at 10 µM | 98,000 tested, 0.9% active;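 further: yeast cells grown in 1536-well plates; yeast grown about 18 h at 30C before absorbance read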
PostGolgi ctrl = inhibits growth of the yeast control strain | efflux-deficient yeast background strain, growth absorbance A615, 16 h | inhibition, % at 10 µM | 98,000 tested, 5% active | AID 738
tolC growth inh = growth inhibitors of E. coli BW25113 tolC mutant | 65,000 tested, 2.2% active | OD615 | growth inhibition, % at 10 µM (by protocol) | AID 573;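 active means growth inhibition at or above a cutoff equal to the mean over every tested compound plus 3 SD, cut at about 60% in these data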;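 further: growth measured after 20 h incubation at 37 °C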
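Test system: E. coli BW25113 ΔtolC::kan bacteria; incubation: 37 °C, 20 h exposure; medium: LB broth supplemented with 50 µg/mL kanamycin; read-out basis: percent growth inhibition; signal: A615 absorbance measurement; compound: 10 µM final, single dose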
Her2 expr inh = lowers expression of human Her2 kinase; P04626; SKBR-3 HER2 protein level, AlphaScreen, 18-24 h; hits give low values; HER2 level % of control, % at 10 µM; 65,000 tested, 0.69% active;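 active means HER2 level under 5% of the carrier-only control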;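 further: lower value means stronger loss of Her2 protein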
Ecoli WT expand = E. coli BW25113 growth inhibition, expanded screen; OD600 absorbance; 98,000 tested, 0.15% active; growth inhibition, % at 100 µM; AID 710;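 active means growth inhibition above about 50% at one test dose, limit read from the data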;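 further: growth measured after 20 h incubation at 37 °C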
Hits are given with their value; 0 = inactive; - = no result given. Unless noted, no stated cut-off is given here; in the data, active means inhibition above about 30%; inactive means the rest.

SMILES | PostGolgi yeast | PostGolgi ctrl | tolC growth inh | Her2 expr inh | Ecoli WT expand
Cc1ccc(C(=O)Nc2ccccc2-c2ccccc2)o1 | 0 | 35 | - | - | 0
O=C(COC(=O)c1cc([N+](=O)[O-])ccc1NCc1ccccc1)NC1CCCc2ccccc21 (configuration not stated) | 0 | 0 | - | - | 0
Cc1cccc(N2CCN(C(=O)C(NS(=O)(=O)c3cccs3)c3ccccc3)CC2)c1C (configuration not stated) | 0 | 40 | - | - | 0
C=CCc1c(C)nc(SC)nc1Nc1ccc(C)cc1 | 0 | 31.9 | - | - | 0
COC(=O)CC1COc2ccccc2N1C(=O)c1ccc(C(C)(C)C)cc1 (configuration not stated) | 0 | 0 | - | - | 0
COc1cccc(C(=O)Nc2nnc(-c3cccs3)o2)c1 | 0 | 38.7 | 68.6 | 0 | 80.0
Cc1cccc(NS(=O)(=O)c2cc(C(=O)N3CCc4ccccc4C3)ccc2Cl)c1C | 96.8 | 73.9 | - | - | 0
Nc1c(C(=O)Nc2ccccc2)sc2nc(-c3ccco3)ccc12 | 0 | 0 | 0 | -5.4 | 0
CCOC(=O)C(C)Sc1nc2c(c(=O)[nH]c(=O)n2C)n1Cc1ccc(Cl)cc1 (configuration not stated) | 0 | 31.8 | 0 | 0 | 0
COc1ccc(C(CC(=O)NCCCN2CCOCC2)NS(=O)(=O)c2ccc(C)cc2)cc1 (configuration not stated) | 0 | 0 | 0 | 0 | 0
COc1c(C)cccc1C(=O)Nc1cc(-c2nn3c(C)nnc3s2)ccc1C | - | - | 0 | 0 | -
COc1ccccc1NC(=O)N(Cc1ccco1)Cc1cc2cccc(C)c2[nH]c1=O | 0 | 36.7 | 0 | 0 | 0
CCC(=O)Nc1nc2cc(OC)ccc2s1 | 0 | 0 | 0 | 0 | 0
CCOC(=O)Nc1ccc(S(=O)(=O)Nn2cnnc2)cc1 | 0 | 0 | 0 | 0 | 0
O=S(=O)(C/C(=C/CO)S(=O)(=O)c1ccccc1)c1ccccc1 | 0 | 0 | 0 | -21.3 | 0
O=c1ccn(-c2cccc(C(F)(F)F)c2)nc1-c1ccn(-c2ccccc2)n1 | 0 | 0 | - | - | 0
COc1ccccc1OCCSc1nnnn1-c1ccc(C)cc1 | 0 | 0 | 65 | 0 | 0
Clc1ccc(-c2nnc3cccc(Cl)n23)c(Cl)c1 | 0 | 0 | - | - | 0
COc1ccc(C2N3CC4(C)CN2CC(C)(C3)C4O)cc1 (configuration not stated) | 0 | 0 | 0 | 0 | 0
COc1ccc(-c2cc(-c3ccc(OC)cc3)[nH]n2)cc1 | 0 | 33 | 0 | 0 | 0
C=CCc1c(C)nc(C)nc1N/N=C/c1ccc(F)cc1 | 0 | 0 | - | - | 0
N#CC(c1cccc(Cl)c1)c1ncc(C(F)(F)F)cc1Cl (configuration not stated) | 0 | 0 | - | - | 0
Cc1ccc2nc(C)cc(OCC(=O)O)c2c1 | 44 | 0 | 0 | 0 | 0
Fc1ccc(Nc2ncnc3sc4c(c23)CCC4)cc1 | 0 | 40.0 | - | - | 0
CCCCn1c(NC(=O)c2ccccc2)c(C#N)c2nc3ccccc3nc21 | 0 | 0 | 66.9 | 0 | 0
SMILES | PostGolgi yeast | PostGolgi ctrl | tolC growth inh | Her2 expr inh | Ecoli WT expand
Cc1cc(C)n(C(C[N+](=O)[O-])c2ccc(Cl)cc2)n1 (configuration not stated) | 0 | 0 | - | - | 100
CCOc1cc(C(=O)NCCOC)ccc1OC | 0 | 0 | 0 | -8.0 | 0
Cc1cccc(NC(=O)C2CCN(S(=O)(=O)c3cccc4cccnc34)CC2)n1 | 0 | 0 | 0 | 0 | 0
Cc1ccc(NC(=O)CSc2nnc(-c3cccs3)n2Cc2ccco2)cc1 | 0 | 0 | - | - | 0
O=C(Nc1ccccc1Oc1ccccc1)c1cccc([N+](=O)[O-])c1 | 0 | 0 | - | - | 0
COc1ccc(-c2cnc(N)n2CC2CCCO2)cc1 (configuration not stated) | 0 | 0 | 64 | 0 | 0
CCOC(=O)N1CCN(CC(O)COCCC23CC4CC(CC(C4)C2)C3)CC1 (configuration not stated) | 0 | 31 | - | - | 0
CCn1cc(S(=O)(=O)CC(=O)NC2CCCCC2)c2ccccc21 | 0 | 42 | 0 | 0 | 0
Cc1ccc(C)n1-n1cnc2sc(-c3ccccc3)cc2c1=O | 0 | 0 | 88.2 | 0 | 0
CCc1ccc2[nH]c(=O)c(CN(Cc3ccccc3OC)C(=O)Nc3ccccc3OC)cc2c1 | 0 | 45.1 | - | - | 0
CCC(Oc1ccccc1)C(=O)Nc1ccccc1OC (configuration not stated) | 0 | 31.1 | 0 | 0 | 0
COc1ccccc1CN(Cc1nc2ccccc2c(=O)[nH]1)C(=O)Nc1ccc(C)cc1 | 0 | 31.2 | - | - | 0
CC(C)C(c1nnnn1Cc1ccco1)N1CCN(c2cccc(Cl)c2)CC1 (configuration not stated) | 0 | 0 | 0 | 0 | 0
CCc1oc(C(=O)O)cc1CN(CC)CC | 0 | 0 | 0 | 0 | 0

Source: PubChem (SRMLSC)
